Laboratory results: ChEMBL document CHEMBL1131050, “Benzoxazole derivatives as novel 5-HT3 receptor partial agonists in the gut” (J Med Chem, 1998)

How the values were obtained:
[1] = molecular target: T1, Serotonin 3 (5-HT3) receptor (Rattus norvegicus, UniProt P35563+Q9JJ16); assay: Binding affinity for 5-hydroxytryptamine 3 receptor in rat cerebral cortex, determined by displacement of [3H]GR-65630; assay type: tissue-based
T1 sequence (P35563 whole entry): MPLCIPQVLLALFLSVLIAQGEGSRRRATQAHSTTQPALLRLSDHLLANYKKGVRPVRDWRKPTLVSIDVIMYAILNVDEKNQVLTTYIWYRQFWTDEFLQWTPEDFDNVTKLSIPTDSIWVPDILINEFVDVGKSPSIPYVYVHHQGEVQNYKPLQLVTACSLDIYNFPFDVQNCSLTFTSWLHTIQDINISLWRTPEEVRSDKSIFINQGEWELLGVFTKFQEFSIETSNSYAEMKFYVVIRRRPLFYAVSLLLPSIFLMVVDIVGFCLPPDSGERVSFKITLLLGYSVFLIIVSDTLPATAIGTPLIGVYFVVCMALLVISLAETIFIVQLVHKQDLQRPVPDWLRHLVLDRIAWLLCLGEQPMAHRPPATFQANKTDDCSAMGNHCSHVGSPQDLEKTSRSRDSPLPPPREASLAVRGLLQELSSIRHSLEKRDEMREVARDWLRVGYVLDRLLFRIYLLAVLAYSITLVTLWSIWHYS
T1 sequence (Q9JJ16 whole entry): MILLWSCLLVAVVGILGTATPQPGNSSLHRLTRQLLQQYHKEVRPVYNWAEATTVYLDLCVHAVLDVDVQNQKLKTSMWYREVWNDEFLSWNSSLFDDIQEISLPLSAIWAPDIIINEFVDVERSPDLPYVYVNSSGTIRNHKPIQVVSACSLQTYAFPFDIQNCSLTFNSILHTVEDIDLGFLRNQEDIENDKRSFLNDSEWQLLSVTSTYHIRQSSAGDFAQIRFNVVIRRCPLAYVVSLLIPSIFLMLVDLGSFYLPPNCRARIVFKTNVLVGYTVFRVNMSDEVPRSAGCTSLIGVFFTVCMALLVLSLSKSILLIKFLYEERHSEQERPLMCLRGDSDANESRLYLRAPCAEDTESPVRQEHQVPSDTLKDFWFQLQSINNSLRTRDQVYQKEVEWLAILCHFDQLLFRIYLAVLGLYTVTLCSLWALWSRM
Method in brief: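 Membranes from cortex of male Wistar rats (250–300 g); 0.04 mg membrane incubated with 0.2 nM […], 60 min, 22 °C; filtration, three washes, filter counting. Nonspecific binding defined with 1 mM ICS205-930. Six replicates per dose; displacement curves fitted by nonlinear regression to give IC50, converted to Ki by Cheng–Prusoff.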

[2] = system: 5-HT3 receptor (Cavia porcellus); assay: Maximal partial agonist activity at 5-hydroxytryptamine 3 receptor of isolated guinea pig ileum as ratio to 5-HT response
[3] = system: 5-HT3 receptor (Cavia porcellus); assay: Potency of partial agonist action given by concentration producing 50% of individual maximal contraction of isolated guinea pig ileum
Mus musculus [4] = assay: Transition time (time required to evacuate the glass bead) in the distal colon in mice at dose 0.3 mg/kg; assay type: functional
Method in brief: (§1)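 Male mice fasted 4 h. Compound given sc 20 min before a 3 mm glass bead was inserted 3 cm into the distal colon; time to expel the bead was recorded. 8 animals per group, mean ± SEM. Compared with control by ANOVA followed by Steel's multiple range test, p < 0.05.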

Mus musculus [5] = assay: Transition time (time required to evacuate the glass bead) in the distal colon in mice at dose 1 mg/kg; assay type: functional; method in brief: as §1
Mus musculus [6] = assay: Transition time (time required to evacuate the glass bead) in the distal colon in mice at dose 3 mg/kg; assay type: functional; method in brief: as §1
[7] = molecular target: T2, 5-hydroxytryptamine receptor 1F (Rattus norvegicus) (UniProt P30940); assay: Inhibitory activity against 5-hydroxytryptamine 1 receptor using [3H]5-HT as radioligand at 10e-5 M concentration
T2 sequence (whole entry): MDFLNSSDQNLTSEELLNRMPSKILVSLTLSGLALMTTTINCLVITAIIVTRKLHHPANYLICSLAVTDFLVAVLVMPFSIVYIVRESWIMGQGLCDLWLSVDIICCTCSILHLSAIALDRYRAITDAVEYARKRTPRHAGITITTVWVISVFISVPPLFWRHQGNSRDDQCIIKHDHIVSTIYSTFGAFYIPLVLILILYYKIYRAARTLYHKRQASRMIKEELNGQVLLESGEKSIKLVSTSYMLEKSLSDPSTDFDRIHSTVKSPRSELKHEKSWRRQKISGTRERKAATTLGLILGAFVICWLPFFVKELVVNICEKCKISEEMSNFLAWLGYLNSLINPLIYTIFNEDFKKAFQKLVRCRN

[8] = molecular target: T3, 5-hydroxytryptamine receptor 1A (Mus musculus) (UniProt Q64264); assay: Inhibitory activity against 5-hydroxytryptamine 1A receptor using [3H]8-OH-DPAT as radioligand at 10e-5 M concentration
T3 sequence (whole entry): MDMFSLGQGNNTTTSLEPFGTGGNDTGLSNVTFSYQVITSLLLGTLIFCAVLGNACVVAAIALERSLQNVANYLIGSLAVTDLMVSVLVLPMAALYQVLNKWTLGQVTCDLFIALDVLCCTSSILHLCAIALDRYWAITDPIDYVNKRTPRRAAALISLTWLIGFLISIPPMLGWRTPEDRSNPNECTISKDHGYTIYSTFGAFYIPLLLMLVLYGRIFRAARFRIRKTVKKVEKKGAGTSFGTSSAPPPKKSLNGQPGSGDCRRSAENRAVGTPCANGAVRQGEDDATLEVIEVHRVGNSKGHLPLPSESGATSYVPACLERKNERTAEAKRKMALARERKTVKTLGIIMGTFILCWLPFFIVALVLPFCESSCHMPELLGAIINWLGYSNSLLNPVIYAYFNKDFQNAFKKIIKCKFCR

[9] = molecular target: 5-hydroxytryptamine receptor 2A (Bos taurus) (UniProt Q75Z89); assay: Inhibitory activity against 5-hydroxytryptamine 2 receptor using [3H]-ketanserin as radioligand at 10e-5 M concentration
[10] = molecular target: T1, Serotonin 3 (5-HT3) receptor; assay: Binding affinity for 5-hydroxytryptamine 3 receptor was determined by measuring displacement of [3H]GR-65630 from rat brain cortices
[11] = molecular target: GABA-A receptor; anion channel (Homo sapiens) (UniProt P14867+P47870+P18507+P28472+P48169+Q99928+Q9UN88+P34903+O00591+O14764+Q8N1C3+P18505+P78334+P47869+P31644+Q16445); assay: Inhibition of [3H]flunitrazepam binding to GABA-A central benzodiazepine receptor at 10e-5 M; assay type: protein-complex assay
[12] = molecular target: Beta-2 adrenergic receptor (Canis lupus familiaris) (UniProt P54833); assay: Inhibitory activity against non-selective beta adrenergic receptor using [3H]DHA as radioligand at 10e-5 M concentration
[13] = molecular target: D(1A) dopamine receptor (Mus musculus) (UniProt Q61616); assay: Inhibitory activity against Dopamine receptor D1 using [3H]SCH-23390 as radioligand at 10e-5 M concentration at 10e-5 M concentration
Mus musculus [14] = assay: Inhibitory activity against 5-HT evoked diarrhea in mice, sc; assay type: functional; details: read-out: ID50 (the source's name)
Mus musculus [15] = assay: Transition time (time required to evacuate the glass bead) in the distal colon in mice at dose 30 mg/kg; assay type: functional; method in brief: as §1
Rattus norvegicus = organism: Rattus norvegicus; assay: Inhibitory dose against 5-HT-Evoked Bezold-Jarisch (B-J) reflex in rats; assay type: functional; details: read-out: ID50 (the source's name)
[16] = molecular target: D(2) dopamine receptor (Homo sapiens) (UniProt P14416); assay: Inhibitory activity against Dopamine receptor D2 using [3H]-spiperone as radioligand at 10e-5 M concentration
[17] = system: Alpha-1 adrenergic receptor (Rattus norvegicus); assay: Inhibitory activity against Alpha-1 adrenergic receptor using [3H]prazosin as radioligand at 10e-5 M concentration
[18] = system: Alpha-2 adrenergic receptor (Rattus norvegicus); assay: Inhibitory activity against Alpha-2 adrenergic receptor using [3H]rauwolscine as radioligand at 10e-5 M concentration

Beta-2 adrenergic receptor (Canis lupus familiaris), sequence (P54833 whole entry, looked up): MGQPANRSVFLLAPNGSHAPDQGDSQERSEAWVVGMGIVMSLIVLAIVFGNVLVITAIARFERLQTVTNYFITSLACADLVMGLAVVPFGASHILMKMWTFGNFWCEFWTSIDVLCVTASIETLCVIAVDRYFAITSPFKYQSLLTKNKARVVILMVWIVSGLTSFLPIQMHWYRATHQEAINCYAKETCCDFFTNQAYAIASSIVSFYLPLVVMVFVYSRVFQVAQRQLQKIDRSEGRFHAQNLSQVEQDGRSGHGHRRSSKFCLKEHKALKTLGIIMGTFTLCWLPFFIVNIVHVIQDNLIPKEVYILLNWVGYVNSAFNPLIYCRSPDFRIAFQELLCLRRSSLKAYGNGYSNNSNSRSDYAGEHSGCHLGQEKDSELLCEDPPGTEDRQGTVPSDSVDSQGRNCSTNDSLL
5-hydroxytryptamine receptor 2A (Bos taurus), sequence (Q75Z89 whole entry): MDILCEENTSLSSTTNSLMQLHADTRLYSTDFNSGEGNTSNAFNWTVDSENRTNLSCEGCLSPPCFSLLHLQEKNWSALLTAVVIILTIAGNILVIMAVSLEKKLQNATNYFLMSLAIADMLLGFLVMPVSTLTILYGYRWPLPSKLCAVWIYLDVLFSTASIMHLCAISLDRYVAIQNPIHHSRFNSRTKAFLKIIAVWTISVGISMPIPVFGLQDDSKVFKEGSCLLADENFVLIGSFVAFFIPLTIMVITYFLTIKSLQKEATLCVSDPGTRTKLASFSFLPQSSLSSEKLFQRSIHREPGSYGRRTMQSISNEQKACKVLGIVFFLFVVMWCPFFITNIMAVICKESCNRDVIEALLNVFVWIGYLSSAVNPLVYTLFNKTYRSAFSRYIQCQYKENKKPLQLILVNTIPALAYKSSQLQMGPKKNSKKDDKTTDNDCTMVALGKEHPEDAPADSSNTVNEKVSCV
D(2) dopamine receptor (Homo sapiens), sequence (P14416 whole entry): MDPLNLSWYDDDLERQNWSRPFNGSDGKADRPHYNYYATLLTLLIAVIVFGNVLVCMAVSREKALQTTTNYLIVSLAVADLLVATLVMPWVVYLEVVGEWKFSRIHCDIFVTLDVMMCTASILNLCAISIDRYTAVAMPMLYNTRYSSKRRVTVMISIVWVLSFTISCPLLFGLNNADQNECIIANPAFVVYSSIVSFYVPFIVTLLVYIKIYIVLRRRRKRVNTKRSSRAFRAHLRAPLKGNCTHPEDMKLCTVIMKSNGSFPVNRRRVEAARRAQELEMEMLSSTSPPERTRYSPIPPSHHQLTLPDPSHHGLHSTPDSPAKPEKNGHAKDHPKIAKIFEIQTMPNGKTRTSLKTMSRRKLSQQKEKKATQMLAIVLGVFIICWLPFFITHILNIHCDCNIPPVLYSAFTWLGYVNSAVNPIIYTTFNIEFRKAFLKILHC
D(1A) dopamine receptor (Mus musculus), sequence (Q61616 whole entry): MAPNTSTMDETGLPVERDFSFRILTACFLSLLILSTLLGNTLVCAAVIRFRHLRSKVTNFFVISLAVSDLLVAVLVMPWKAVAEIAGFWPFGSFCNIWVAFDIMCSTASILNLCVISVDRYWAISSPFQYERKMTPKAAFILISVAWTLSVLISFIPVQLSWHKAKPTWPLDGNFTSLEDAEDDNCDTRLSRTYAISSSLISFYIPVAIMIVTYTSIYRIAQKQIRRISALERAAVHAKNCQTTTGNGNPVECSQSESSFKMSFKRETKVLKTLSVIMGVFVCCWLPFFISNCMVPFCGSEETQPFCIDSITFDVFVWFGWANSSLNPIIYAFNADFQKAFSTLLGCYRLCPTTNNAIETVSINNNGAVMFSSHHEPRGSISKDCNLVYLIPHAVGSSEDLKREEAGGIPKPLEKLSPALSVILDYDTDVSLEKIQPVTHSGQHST

SMILES: Cc1cc(Cl)cc2nc(N3CCN(C)CC3)oc12
- inhibition at 10^-7 M [1]: 85%
- IA [2]: 0.24
- pD2 [3]: 6.7

SMILES: CN1CCN(c2nc3cc(C(F)(F)F)ccc3o2)CC1
- inhibition at 10^-7 M [1]: 22%
- pD2 [3]: < 5

SMILES: Cc1c(Cl)cc2nc(N3CCN(C)CC3)oc2c1Cl
- inhibition at 10^-7 M [1]: 96%
- IA [2]: 0.1
- pD2 [3]: 6.64

SMILES: CN1CCN(c2nc3cc(Cl)ccc3o2)CC1
- inhibition at 10^-7 M [1]: 94%
- IA [2]: 0.5
- pD2 [3]: 6.07

SMILES: c1ccc2oc(N3CCCCC3)nc2c1
- pD2 [3]: < 5

SMILES: Cc1ccc2nc(N3CCN(C)CC3)oc2c1
- inhibition at 10^-7 M [1]: 74%
- IA [2]: 0.85
- pD2 [3]: 5.15

SMILES: Cc1cc2oc(N3CCN(C)CC3)nc2cc1Cl
- inhibition at 10^-7 M [1]: 95%
- IA [2]: 0.28
- pD2 [3]: 6.28

SMILES: c1ccc2oc(N3CCNCC3)nc2c1
- inhibition at 10^-7 M [1]: 83%

SMILES: Cc1cccc2oc(N3CCN(C)CC3)nc12
- inhibition at 10^-7 M [1]: 25%
- pD2 [3]: < 5

SMILES: CN1C2CCCC1CC(NC(=O)c1nn(C)c3ccccc13)C2 (stereo not given) [GRANISETRON]
- Time (Mus musculus [4]): 373 s
- Time (Mus musculus [5]): 614 s
- Time (Mus musculus [6]): 827 s

SMILES: CN1CCCN(c2nc3cc(Cl)ccc3o2)CC1
- inhibition at 10^-7 M [1]: 87%
- IA [2]: 0.31
- pD2 [3]: 7

SMILES: CN1CCCN(c2nc3ccccc3o2)CC1
- inhibition at 10^-7 M [1]: 86%
- IA [2]: 0.54
- pD2 [3]: 6.03

SMILES: Cc1cccc2nc(N3CCN(C)CC3)oc12
- inhibition at 10^-7 M [1]: 77%
- IA [2]: 0.58
- pD2 [3]: 5.46

SMILES: CN1CCN(c2nc3cc(Br)ccc3o2)CC1
- inhibition at 10^-7 M [1]: 92%
- IA [2]: 0.48
- pD2 [3]: 6.21

SMILES: Cc1ccc2oc(N3CCN(C)CC3)nc2c1
- inhibition at 10^-7 M [1]: 83%
- IA [2]: 0.72
- pD2 [3]: 6

SMILES: Cc1cc(Cl)cc2nc(N3CCCN(C)CC3)oc12
- inhibition [7]: 14%
- inhibition [8]: -3%
- inhibition [9]: 23%
- inhibition at 10^-7 M [1]: 98%
- Ki [10]: 1.1 nM
- inhibition [11]: 12%
- inhibition [12]: 24%
- inhibition [13]: 18%
- ED50 (Mus musculus [14]): 0.3 mg/kg
- Time (Mus musculus [4]): 262.6 s
- Time (Mus musculus [6]): 357.2 s
- Time (Mus musculus [15]): 328.8 s
- ED50 (Rattus norvegicus): 0.0876 mg/kg
- inhibition [16]: 5%
- inhibition [17]: 22%
- inhibition [18]: 33%
- IA [2]: 0.12
- pD2 [3]: 7.76

SMILES: CN1CCN(c2nc3ccccc3o2)CC1
- inhibition at 10^-7 M [1]: 55%
- IA [2]: 0.62
- pD2 [3]: 5.01

SMILES: Cc1cc(C)c2oc(N3CCN(C)CC3)nc2c1
- inhibition at 10^-7 M [1]: 94%
- IA [2]: 0.62
- pD2 [3]: 6.32

SMILES: Cc1cc2nc(N3CCN(C)CC3)oc2cc1C
- inhibition at 10^-7 M [1]: 32%
- IA [2]: 0.66
- pD2 [3]: 6.16

SMILES: CN1CCN(c2nc3cc(F)ccc3o2)CC1
- inhibition at 10^-7 M [1]: 91%
- IA [2]: 0.64
- pD2 [3]: 5.57

SMILES: CCc1ccc2oc(N3CCN(C)CC3)nc2c1
- inhibition at 10^-7 M [1]: 11%
- pD2 [3]: < 5

SMILES: Cc1c(Cl)cc2nc(N3CCN(C)CC3)oc2c1C
- inhibition at 10^-7 M [1]: 101%
- IA [2]: 0.14
- pD2 [3]: 6.67

SMILES: CN1CCN(c2nc3cc(Cl)cc(Cl)c3o2)CC1
- inhibition at 10^-7 M [1]: 62%
- IA [2]: 0.14
- pD2 [3]: 6.51

SMILES: c1ccc2oc(C3CCNCC3)nc2c1
- inhibition at 10^-7 M [1]: 39%
- IA [2]: 0.31
- pD2 [3]: 5.59
